Screening data (PubChem)
A selection: hits, their analogues and other compounds. The true share with any hit is near 2.5%.
EP2 modulator – modulators of human EP2 prostaglandin E2 receptor. P43116. EP2-expressing cells, cAMP HTRF FRET, PGE2 co-stimulation. induction, % at 25 µM. 260,000 compounds, 0.83% hits. AID 940;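 active means compounds whose cAMP rise, as percent of the full-agonist control response, exceeds 60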;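 further: rat C6 glioma line stably carrying human EP2 under a CMV promoter; the protocol text gives 20 µM as final concentration; 100% = response of wells given 1 µM PGE2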
Target sequence (P43116 whole entry, looked up): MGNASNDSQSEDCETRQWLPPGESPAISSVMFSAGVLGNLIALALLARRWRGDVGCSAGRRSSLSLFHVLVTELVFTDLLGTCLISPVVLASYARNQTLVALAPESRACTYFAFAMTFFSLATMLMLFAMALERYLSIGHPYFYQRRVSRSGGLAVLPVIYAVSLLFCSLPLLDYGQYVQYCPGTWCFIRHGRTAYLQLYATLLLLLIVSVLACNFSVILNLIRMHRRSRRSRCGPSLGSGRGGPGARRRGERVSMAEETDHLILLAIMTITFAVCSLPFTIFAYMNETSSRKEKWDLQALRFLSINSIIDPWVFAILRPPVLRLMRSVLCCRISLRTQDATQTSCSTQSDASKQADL
HKDC1 inhibitor – HKDC1 (human) hexokinase inhibition; Q2TB90; recombinant HKDC1, G6PDH/diaphorase resazurin coupled fluorescence; inhibition, % at 20 µM; 340,000 compounds, 0.16% hits;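 active means inhibition above about 35% when tested at 20 µM, limit read from the data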;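 further: plate controls were DMSO wells with enzyme for no effect and DMSO wells lacking enzyme for full effect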
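Test system: recombinant HKDC1 (HK5) hexokinase enzyme, produced in-house; Amount: enzyme 5 µg/mL final; Buffer or medium: Tris pH 8.0 buffer with MgCl2, Tween-20, BSA, BME; Reagent: glucose and ATP substrates; Doses: 20 µM test compound, 1% DMSO; Incubation: 90 min reaction incubation at room temperature, dark; Detection: resorufin fluorescence at 613 nm.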
EP2 antag – blocks the human prostaglandin E2 receptor EP2; C6 glioma cells expressing human EP2, cAMP TR-FRET; cells stimulated with saturating PGE2; P43116; inhibition, % at 25 µM; 260,000 compounds, 0.52% hits;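 active means percent inhibition above 40 after rounding to a whole number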;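 further: rat C6 glioma host cells with rolipram phosphodiesterase inhibitor present; the protocol text gives 20 µM as final concentration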
PfG6PD inh – PfG6PD (Plasmodium falciparum) enzyme inhibition. 350,000 compounds, 0.78% hits. PfGluPho enzyme, NADPH resazurin-diaphorase fluorescence. inhibition, % at 20 µM;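 active means inhibition reaching at least a set limit at 20 µM in the primary screen, cut at about 59% in these data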;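 further: 0% = DMSO wells with substrate and 100% = DMSO wells lacking glucose-6-phosphate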
PHOSPHO1 block – inhibitors of human PHOSPHO1 phosphatase | Q8TCT1 | recombinant PHOSPHO1, absorbance phosphatase assay | inhibition, % at 13.3 µM | 290,000 compounds, 1.1% hits; in the data active means inhibition above about 60%
Target sequence (Q8TCT1 whole entry, looked up): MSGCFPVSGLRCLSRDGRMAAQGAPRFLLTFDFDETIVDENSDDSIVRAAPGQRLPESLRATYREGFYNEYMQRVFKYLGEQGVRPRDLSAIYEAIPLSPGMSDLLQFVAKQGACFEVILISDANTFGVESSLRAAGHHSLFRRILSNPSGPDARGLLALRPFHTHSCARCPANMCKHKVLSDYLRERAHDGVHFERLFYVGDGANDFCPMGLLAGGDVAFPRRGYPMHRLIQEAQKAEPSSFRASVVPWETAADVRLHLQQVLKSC
Tb hexokinase – blocks Trypanosoma brucei hexokinase 1 activity; recombinant TbHK1, G6PDH-coupled NADH A340; inhibition, % at 10 µM; 220,000 compounds, 0.11% hits;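 active means inhibition of 50% or more in the single-dose primary screen; inactive means inhibition below 50%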
An asterisk follows results filed as active; ! = a repeat was not active.

Screening Brc1ccc(-c2cnc(-c3cccs3)o2)cc1 returned EP2 modulator 61*!, HKDC1 inhibitor -2, EP2 antag 6, PfG6PD inh 21, PHOSPHO1 block 2 and Tb hexokinase 18.
Screening Cc1nn2c(NCCO)c3c(nc2c1-c1cccs1)CCC3 returned EP2 modulator -29.
Cc1ccc(C)c(OCc2nnc(N)s2)c1 was read as EP2 modulator 3, HKDC1 inhibitor 2, EP2 antag 13, PfG6PD inh -8, PHOSPHO1 block 72* and Tb hexokinase 7.
Screening CCOc1cc(S(=O)(=O)n2c(C)nc3ccccc32)ccc1Cl returned EP2 modulator 80* and EP2 antag 10.
CCC(N1CCOC1=O)S(=O)(=O)c1ccc(C)cc1 (stereo not drawn) was read as EP2 modulator 3, HKDC1 inhibitor 0, EP2 antag 13, PfG6PD inh 3, PHOSPHO1 block 93* and Tb hexokinase -4.
`O=C(NC1=NCCS1)C1Cc2ccccc2CN1C(=O)c1ccccc1` (stereo not drawn) gave EP2 modulator 2, HKDC1 inhibitor 2, EP2 antag 8, PfG6PD inh 28, PHOSPHO1 block -23 and Tb hexokinase -1.
For C=CCn1c(=N)c(C(=O)NCCCOC)cc2c(=O)n3cccc(C)c3nc21 the results were EP2 modulator 21, HKDC1 inhibitor -8, EP2 antag 15, PfG6PD inh 3, PHOSPHO1 block -30 and Tb hexokinase 18.
For CC(C)c1nnc(SCC(=O)NCCC2=CCCCC2)n1N the results were EP2 modulator 16, HKDC1 inhibitor -14, EP2 antag 3, PfG6PD inh 21, PHOSPHO1 block 92* and Tb hexokinase -1.
For CCc1cc2cc3c(cc2nc1SCC(=O)Nc1ccc(OC)c(OC)c1)OCO3 the results were EP2 modulator 74* and EP2 antag 10.
`Cc1cc(C(=O)CSc2nnc(-c3ccco3)o2)c(C)n1CC1COc2ccccc2O1` (stereo not drawn) gave EP2 modulator 14, HKDC1 inhibitor -1, EP2 antag 13, PfG6PD inh 17, PHOSPHO1 block 91* and Tb hexokinase -2.
Screening O=C1CC[C@@H](NCc2ccsc2)[C@H](c2cc(F)cc(F)c2)N1 returned EP2 modulator -34 and EP2 antag 5.
`CN(C(=O)CSc1nc2ccccc2c(=O)n1-c1ccc(F)cc1F)C1CCS(=O)(=O)C1` (stereo not drawn) gave HKDC1 inhibitor -6 and PfG6PD inh 13.
For C[C@@]12CC[C@H]3c4ccc(O)cc4CC[C@@H]3[C@H]1CC[C@H]2OC(=O)CCc1ccccc1 the results were EP2 modulator 23 and EP2 antag 42*.
Screening Cc1ccc(-n2c(Cc3cccn3C)nnc2SCC(=O)NCc2ccco2)cc1 returned EP2 modulator 0, HKDC1 inhibitor -1, EP2 antag 9, PfG6PD inh 2, PHOSPHO1 block 78* and Tb hexokinase 3.
CN(C)CCCN1C(=O)c2cccc3c([N+](=O)[O-])ccc(c23)C1=O was read as EP2 modulator -66, HKDC1 inhibitor 2, EP2 antag 80*, PfG6PD inh 44, PHOSPHO1 block 7 and Tb hexokinase -20.
Screening Cc1ccc2ncccc2c1NS(=O)(=O)c1ccccc1 returned EP2 modulator 15, HKDC1 inhibitor 5, EP2 antag 6, PfG6PD inh -13, PHOSPHO1 block 98* and Tb hexokinase 1.
`CN(C)c1ccc(/C=C/c2ccc3ccccc3[n+]2C)cc1` gave EP2 modulator -25, HKDC1 inhibitor -1, EP2 antag 100*, PfG6PD inh 28, PHOSPHO1 block -26 and Tb hexokinase -15.
For N=c1c(S(=O)(=O)c2ccccc2)cc2c(=O)n3ccccc3nc2n1C1CCCCC1 the results were EP2 modulator 57, HKDC1 inhibitor -2, EP2 antag 12 and PfG6PD inh 14.
`CC(C)(C)NC(=O)C1CCC(CNS(=O)(=O)c2cccc3nsnc23)CC1` (stereo not drawn) gave HKDC1 inhibitor -1, PfG6PD inh -8 and PHOSPHO1 block 58.
For O=C1CC[C@@H](NCc2ccc(CN3CCOCC3)o2)[C@H](c2cc(F)cc(F)c2)N1 the results were EP2 modulator -6 and EP2 antag 9.
Screening Cn1c(SCC(=O)n2c3c(c4ccccc42)CCCC3)nnc1-c1ccccc1 returned EP2 modulator -2, HKDC1 inhibitor 4, EP2 antag 5, PfG6PD inh 32, PHOSPHO1 block 8 and Tb hexokinase -12.
`Cc1ccc2[nH]c3c(c2c1)CN(C(=O)CN1CCCCC1)CC3` gave EP2 modulator -34, HKDC1 inhibitor 0, EP2 antag 3, PfG6PD inh 11, PHOSPHO1 block 19 and Tb hexokinase -6.
O=C(NCc1ccc(F)cc1)C(c1cccs1)N(C(=O)c1csnn1)C1CCCC1 (stereo not drawn) was read as EP2 modulator 3 and EP2 antag 8.
`O=C(Nc1nccs1)c1cccc(N2C(=O)c3cccc4c([N+](=O)[O-])ccc(c34)C2=O)c1` gave EP2 modulator -6, HKDC1 inhibitor 12, PfG6PD inh -1, PHOSPHO1 block 78* and Tb hexokinase -8.
`S=c1nc(-c2ccccc2)n(Cc2ccco2)c2c1CCCC2` gave EP2 modulator 38, EP2 antag 12, PHOSPHO1 block 89* and Tb hexokinase -49.
For COc1ccc(CC(=S)N2CCOCC2)cc1OC the results were EP2 modulator 13, HKDC1 inhibitor -4, EP2 antag 3, PfG6PD inh -8, PHOSPHO1 block 24 and Tb hexokinase 0.
Screening COc1ccc(NC(=O)CCCCCN2C(=O)c3cccc4cccc(c34)C2=O)cc1 returned EP2 modulator -25 and EP2 antag 13.
Screening COc1ccc2c(c1)C(=O)N(c1ccccc1)C(=O)C2 returned EP2 modulator 28, HKDC1 inhibitor -2, EP2 antag 9, PfG6PD inh -13, PHOSPHO1 block 9 and Tb hexokinase 0.
For O=c1c2c(nc3n1CCS3)c1cc(F)ccc1n2Cc1cc(=O)n2cc(Cl)ccc2n1 the results were EP2 modulator 13, HKDC1 inhibitor 7, EP2 antag 8, PfG6PD inh 62*, PHOSPHO1 block 38 and Tb hexokinase -11.
For O=C(NNC(=O)c1ccccc1OCc1ccccc1)c1ccccc1F the results were HKDC1 inhibitor -6 and PfG6PD inh 4.
For COc1ccc2nc(NC(=O)CSc3nc(C)cc(=O)[nH]3)sc2c1 the results were EP2 modulator 0, HKDC1 inhibitor 5, EP2 antag 9, PfG6PD inh -16, PHOSPHO1 block 74* and Tb hexokinase -8.
`CCCCN=Cc1c(C)[nH]n(-c2ccccc2)c1=S` gave EP2 modulator 12, HKDC1 inhibitor -12, EP2 antag 10, PfG6PD inh 57, PHOSPHO1 block 68* and Tb hexokinase -1.
For CCOc1cc(C2CC(=O)NC(SCC)=C2C#N)ccc1O (stereo not drawn) the results were EP2 modulator 6, HKDC1 inhibitor 1, EP2 antag 13, PfG6PD inh 2, PHOSPHO1 block -9 and Tb hexokinase -1.
